Screening results deposited in PubChem by Broad Institute.
An excerpt weighted towards active compounds, which were near 1.1% of everything screened.
CDK5 inh – CDK5/p35 (human) kinase inhibition; AID 488839; inhibition, % at 10 µM; 0.01% of 330,000 active; Recombinant CDK5/p35, ADP-Glo luminescence, 60 min; Q00535+Q15078;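 active = highest replicate inhibition of at least 50% and at least 75% of replicates reaching 50%; inconclusive = only one of the two criteria met; inactive = both criteria failed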;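 note: plate controls were DMSO neutral control for no effect and GW8510 at 10 µM for full effect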
SR-BI DiI inh – blocks mouse SR-BI lipid uptake from DiI-HDL | Q61009 | 0.96% of 320,000 active | inhibition, % at 12.5 µM | ldlA[mSR-BI] CHO cells, DiI-HDL uptake fluorescence, 3 h;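 active = mean replicate inhibition of at least 70% and a set share of replicates each scoring 70 or more; inconclusive = meets just one of the two criteria; inactive = fails both criteria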;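 note: 0% = median of neutral control wells and 100% = median of positive control wells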
Target sequence (Q61009 whole entry, looked up): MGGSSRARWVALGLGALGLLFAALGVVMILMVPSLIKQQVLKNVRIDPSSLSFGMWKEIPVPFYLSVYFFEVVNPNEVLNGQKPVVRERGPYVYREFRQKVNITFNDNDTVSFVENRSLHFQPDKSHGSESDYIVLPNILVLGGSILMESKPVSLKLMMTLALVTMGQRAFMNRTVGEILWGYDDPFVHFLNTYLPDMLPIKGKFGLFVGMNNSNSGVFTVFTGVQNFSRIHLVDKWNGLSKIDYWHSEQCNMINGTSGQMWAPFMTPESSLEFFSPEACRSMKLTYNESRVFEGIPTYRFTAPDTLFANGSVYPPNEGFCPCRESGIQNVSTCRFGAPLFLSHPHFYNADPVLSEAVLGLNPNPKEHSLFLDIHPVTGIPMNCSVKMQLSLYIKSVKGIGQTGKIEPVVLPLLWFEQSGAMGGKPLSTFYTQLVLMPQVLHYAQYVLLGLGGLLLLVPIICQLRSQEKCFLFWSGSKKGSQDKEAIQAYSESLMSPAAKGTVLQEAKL
GSK3A inh – human GSK-3 alpha kinase inhibition. AID 2650. inhibition, % at 10 µM. ADP-Glo luminescence, 60 min. 0.1% of 320,000 active. P49840;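 active = more than half of replicates show inhibition above 20%; inconclusive = some but at most half of replicates above 20% inhibition; inactive = no replicate shows inhibition above 20%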;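 note: GST-tagged GSK-3 alpha with peptide substrate and 25 µM ATP; 0% = DMSO neutral wells and 100% = GW8510 positive control wells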
GSK3B inh – blocks human GSK3beta kinase activity | P49841 | GST-GSK3beta kinase, ADP-Glo luminescence, 60 min; hits give low values | activity score (negative = inhibition), % at 10 µM | 0.038% of 300,000 active | AID 2097;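 active = more than half of replicate wells score below -50%, meaning over 50% inhibition versus plate controls; inconclusive = some replicates but at most half score below -50%; inactive = no replicate scores below -50%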;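 note: 0% = median DMSO wells and -100% = median GW8510 positive control wells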
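Assay system: GST-fused GSK3beta enzyme, cell-free / Medium: Tris pH 7.5 buffer with MgCl2, DTT, BSA, heparin / Also added: peptide substrate plus 25 µM ATP (final) / Compound: 10 µM single point / Timing: kinase reaction with compound 60 min at room temperature / Detection: ADP-Glo luminescence / Benchmarks: DMSO neutral wells and GW8510 at 20 µM as positive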
SR-BI DiI-HDL act – enhances SR-BI lipid uptake from DiI-HDL. activation, % at 12.5 µM. CHO ldlA[mSR-BI] cells, DiI-HDL uptake fluorescence, 3 h; 100 = double the neutral-control signal. 0.096% of 320,000 active;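 active = mean replicate activation of at least 60% and every replicate at or above 60%; inconclusive = mean or all-replicate condition met, but not both; inactive = mean below 60% and not all replicates reaching 60%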;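 note: 0% = median plate neutral-control signal and 100% = twice that signal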
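Material: SR-BI-overexpressing, LDLR-lacking CHO cells | Dosing: Single compound concentration, delivered by pin transfer | Probe or stimulus: Labelled HDL, 10 µg/mL | Signal: Bottom-read cell fluorescence after medium removal, ex 550/em 595 nm | Schedule: 3 h, 37 °C | Evaluation: HDL uptake via cellular fluorescence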
DiI quench – quenches DiI-HDL fluorescence, an SR-BI assay artifact; 20% of 470 active; AID 540326; shares compounds with SR-BI DiI inh; AC50, µM (top dose mostly 35 µM), for inactives: at the top dose activity change, negative = quenching; cell-free DiI-HDL fluorescence quenching, 30 min;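 active = quenching, a falling signal, with AC50 below a set limit tied to the top valid dose, actives reach about 32 µM in these data; inconclusive = no clear call, values can overlap the other calls; inactive = rising signal, and the rest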
* hit, by the source's call; i = inactive; ? = inconclusive; / = no result shown.

SMILES | CDK5 inh | SR-BI DiI inh | GSK3A inh | GSK3B inh | SR-BI DiI-HDL act | DiI quench
Cn1cccc1C(=O)NC(=O)COC(=O)c1cc([N+](=O)[O-])ccc1Cl | -1 | 9 | -1 | 2 | -9 | /
COc1cc(OC)c(NC(=O)CCCNC(=O)Cn2cnc3sc(C)c(C)c3c2=O)cc1Cl | 0 | 81* | 0 | 0 | -81 | /
CC(Sc1nc2cc([N+](=O)[O-])ccc2n1-c1ccc(F)cc1)C(=O)NCc1ccc2c(c1)OCO2 (configuration not stated) | -2 | 82* | 1 | 2 | -82 | -6%
Cc1ccc(OCCNC(=O)C2CC(=O)N(Cc3ccccc3)C2)cc1 (configuration not stated) | -1 | -6 | -2 | / | 6 | /
CC(C)C(C(=O)OCC(=O)c1ccc2c(c1)NC(=O)CO2)N1C(=O)c2ccccc2C1=O (configuration not stated) | 1 | 23 | -1 | -1 | -23 | -1%
Cc1c(C(=O)Nc2ccc(F)cc2)oc2ccc(S(=O)(=O)N3CCCC3)cc12 | 0 | 19 | -2 | 4 | -19 | /
Cc1cc(C(=O)COC(=O)c2ccc(Cl)c(S(N)(=O)=O)c2)c(C)n1C1CC1 | 1 | 75* | 0 | -1 | -75 | 2%
Cc1nn(Cc2ccccc2)c(C)c1NC(=O)c1cc2nc(-c3ccco3)cc(C(F)(F)F)n2n1 | 1 | 83* | 3 | 13 | -83 | -7%
O=C(NCCn1cc(SCC(=O)N2CCOCC2)c2ccccc21)c1c(F)cccc1F | -1 | -13 | -1 | 0 | 13 | -3%
COc1ccccc1C(CC(=O)Nc1ccccc1C)c1ccc(OC(C)C)cc1 (configuration not stated) | 0 | ? | 0 | 2 | -3 | 1%
C=CCN(C(=O)CCC(=O)Nc1cc(C)on1)C(C(=O)NC1CCCC1)c1ccc(CC)cc1 (configuration not stated) | -3 | / | -4 | 0 | / | /
CCOC(=O)NC(c1ccc(C(C)C)cc1)C(Cl)(Cl)Cl (configuration not stated) | -7 | -33 | 2 | -2 | 33 | /
O=C(NC1CCCCC1)C1CCN(S(=O)(=O)c2cccc3nonc23)CC1 | 0 | -30 | -3 | 2 | 30 | /
Cc1ccccc1C(=O)Nc1cc(NC(=O)c2ccccc2C)cc(C(=O)O)c1 | 0 | -11 | -3 | 0 | 11 | -3%
CC(C)c1ccccc1NS(=O)(=O)c1cccs1 | 0 | / | 0 | 0 | / | /
CCn1c(SCC(=O)NC2CCS(=O)(=O)C2)nnc1-c1ccccc1 (configuration not stated) | 1 | -21 | -2 | 0 | 21 | /
Cc1nc2ccccc2c(=O)n1/N=C/c1ccccc1 | -2 | 1 | 1 | -1 | -1 | /
O=C(N/N=C/c1ccccc1O)c1ccncc1 | -1 | 48 | -1 | 1 | -48 | /
CC(=O)c1cccc(NC(=O)c2ccc3c(c2)CCN3S(=O)(=O)c2ccccc2)c1 | -1 | 91* | 0 | 6 | -91 | 1%
N#Cc1ccc(-c2ccc(OCC(O)CN3CCCCC3)cc2)cc1 (configuration not stated) | 0 | 8 | 3 | -2 | -8 | /
N#C/C(=C(/O)c1ccco1)c1nc2ccccc2s1 | 1 | -2 | 1 | -1 | 2 | /
O=C(Nc1cccnc1)c1cnn2c(C(F)F)cc(C3CC3)nc12 | 0 | 4 | 3 | -5 | -4 | /
Cc1nnc(C)n1/N=C/c1c(O)ccc2ccccc12 | 1 | / | 3 | 2 | / | /
Cc1ccc(-c2cc(C(=O)Nc3ccncc3)c3ccccc3n2)cc1 | 0 | 50 | / | 2 | -50 | /
Cc1cc(=O)oc2c(C)c(OC(C)C(=O)NCc3ccccn3)ccc12 (configuration not stated) | 1 | 19 | -5 | 1 | -19 | /
SMILES | CDK5 inh | SR-BI DiI inh | GSK3A inh | GSK3B inh | SR-BI DiI-HDL act | DiI quench
CCOC(=O)C1=C(COC(=O)CCc2ccc(CC)cc2)NC(=O)NC1C (configuration not stated) | -2 | -22 | -3 | / | 22 | /
CCC1(c2ccccc2)NC(=O)N(CC(=O)Nc2ccc(S(N)(=O)=O)cc2)C1=O (configuration not stated) | 0 | / | 0 | 0 | / | /
COc1ccccc1CCc1nnc(CCC(=O)N(C)Cc2cccc3cnccc23)o1 | 1 | 75* | 0 | -1 | -75 | 0%
COc1ccc(-c2nnn(CC(=O)N(C3CCCCC3)C(C)C(=O)NC3CCCC3)n2)cc1OC (configuration not stated) | -1 | 86* | -2 | -1 | -86 | 1%
OCCSc1nc(N2CCOCC2)nc(N2CCOCC2)n1 | -1 | 1 | -2 | 2 | -1 | /
COc1ccc(OC)c(CCNC(=O)c2ccc3c(c2)N(Cc2ccccc2)CCS3)c1 | 1 | 76* | 2 | 3 | -76 | -4%
CC(C)[C@H](NC(=O)c1cccc(CN(Cc2ccccc2)C(=O)/C=C/c2ccccc2)c1)C(=O)O | 3 | -3 | -4 | 5 | 3 | /
Cc1c(C(=O)CN2CCCC(C)(C)C2)c2ccccc2n1C | -1 | 76* | -2 | 0 | -76 | -1%
CC1c2ccccc2-c2ccccc2N1C (configuration not stated) | -2 | 1 | / | / | -1 | /
CCC(=O)NNc1nc2c(C)cc(C)cc2s1 | 0 | 8 | -1 | -3 | -8 | /
CCNC(=O)c1c(NC(=O)c2cc(-c3cc(C)cc(C)c3O)n[nH]2)sc2c1CCCC2 | -1 | ? | / | / | -73 | i
Cc1ccc(C(=O)COc2cc(O)c3c(=O)cc(-c4ccccc4)oc3c2)cc1 | -5 | 78* | 0 | 2 | -78 | -4%
Cc1ccc(C)c(N2CCN(CCCNC(=O)Cn3c(=O)c4cccn4c4cccnc43)CC2)c1 | 0 | ? | -3 | 5 | -70 | -3%
O=S(=O)(Nc1cc(S(=O)(=O)N2CCOCC2)ccc1NCC1CCCO1)c1ccccc1 (configuration not stated) | -1 | -14 | 3 | / | / | /
CC1CCCCC1NC(=O)C1CCN(C(=O)c2sccc2-n2cccc2)CC1 (configuration not stated) | 1 | 44 | -1 | 3 | -44 | -2%
COc1ccc(N2CCN(C(=O)CN3c4cccc5cccc(c45)S3(=O)=O)CC2)cc1 | -3 | -3 | -1 | / | 3 | /
CCCc1cc(=O)[nH]c(SCC(=O)Nc2oc(C)c3c(C)n[nH]c(=O)c23)n1 | 1 | 15 | 2 | -2 | -15 | /
Cc1ccc(NC(=O)c2ccccc2Cl)c(Cl)c1 | 0 | 23 | -2 | -1 | -23 | /
